According to ChEMBL document CHEMBL1914395, “Design, synthesis, and biological evaluation of callophycin A and analogues as potential chemopreventive and anticancer agents” (Bioorg Med Chem, 2011):

Tests used:
[1] = biological target: NAD(P)H dehydrogenase [quinone] 1 (Mus musculus) (UniProt Q64669); assay: Induction of quinone reductase 1 activity in mouse Hepa-1c1c7 cells at 50 uM by MTT assay relative to untreated control; type: cell-based
Summary of the method: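 Hepa 1c1c7 murine hepatoma cells treated with compound at 50 μM. QR1 measured by NADPH-dependent, menadiol-mediated reduction of MTT to formazan. Protein measured by crystal violet staining of identical plates. Specific activity is nmol formazan per mg protein per min. Induction ratio is treated versus DMSO-treated control.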

[2] = biological target: NAD(P)H dehydrogenase [quinone] 1 (Mus musculus) (UniProt Q64669); assay: Induction of quinone reductase 1 activity in mouse Hepa-1c1c7 cells assessed as cell survival at 50 uM by MTT assay relative to control; type: cell-based
[3] = biological target: NAD(P)H dehydrogenase [quinone] 1 (Mus musculus) (UniProt Q64669); assay: Induction of quinone reductase 1 in mouse Hepa 1c1c7 cells assessed as concentration of compound required to double enzyme activity by MTT assay; type: cell-based
Summary of the method: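 Dose-response in Hepa 1c1c7 cells, run for substances with induction ratio >2 at 50 μM. QR1 activity measured as menadiol-mediated, NADPH-dependent MTT reduction to formazan, normalised to crystal violet protein content. CD is the concentration that doubles specific activity relative to DMSO control.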

Aromatase = biological target: T1, Aromatase (Homo sapiens, UniProt P11511); assay: Inhibition of aromatase at 50 uM after 10 mins preincubation by plate reader relative to control
T1 sequence (P11511 whole entry): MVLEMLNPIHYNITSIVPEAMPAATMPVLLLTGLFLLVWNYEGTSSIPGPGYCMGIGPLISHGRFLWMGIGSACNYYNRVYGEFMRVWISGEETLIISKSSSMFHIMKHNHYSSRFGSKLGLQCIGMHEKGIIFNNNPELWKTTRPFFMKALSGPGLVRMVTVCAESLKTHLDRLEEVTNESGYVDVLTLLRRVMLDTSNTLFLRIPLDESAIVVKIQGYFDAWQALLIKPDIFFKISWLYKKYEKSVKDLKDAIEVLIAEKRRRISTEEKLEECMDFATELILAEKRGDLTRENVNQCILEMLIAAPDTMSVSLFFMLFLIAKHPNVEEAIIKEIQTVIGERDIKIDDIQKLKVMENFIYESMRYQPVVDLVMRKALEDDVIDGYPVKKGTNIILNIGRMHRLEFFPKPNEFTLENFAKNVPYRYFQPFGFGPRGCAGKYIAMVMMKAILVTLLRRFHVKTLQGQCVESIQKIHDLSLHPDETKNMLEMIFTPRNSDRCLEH
Summary of the method: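 CYP19 enzyme. Compound pre-incubated 10 min with an NADPH-regenerating system (NADP+, glucose 6-phosphate, G6PDH, MgCl2, albumin) in 50 mM potassium phosphate pH 7.4. Enzyme and 0.4 μM dibenzylfluorescein substrate then added, 30 min at 37 °C. Quenched with 2 N NaOH and incubated a further 2 h at 37 °C. Fluorescence read at ex 485/em 530 nm. Compound tested at 50 μM.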

[4] = biological target: T2, Nitric oxide synthase, inducible (Mus musculus) (UniProt P29477); assay: Inhibition of iNOS-mediated nitric oxide production in LPS-stimulated mouse RAW 264.7 cells at 50 uM pretreated 15 mins before LPS challenge measured after 20 hrs relative to control; type: cell-based
T2 sequence (whole entry): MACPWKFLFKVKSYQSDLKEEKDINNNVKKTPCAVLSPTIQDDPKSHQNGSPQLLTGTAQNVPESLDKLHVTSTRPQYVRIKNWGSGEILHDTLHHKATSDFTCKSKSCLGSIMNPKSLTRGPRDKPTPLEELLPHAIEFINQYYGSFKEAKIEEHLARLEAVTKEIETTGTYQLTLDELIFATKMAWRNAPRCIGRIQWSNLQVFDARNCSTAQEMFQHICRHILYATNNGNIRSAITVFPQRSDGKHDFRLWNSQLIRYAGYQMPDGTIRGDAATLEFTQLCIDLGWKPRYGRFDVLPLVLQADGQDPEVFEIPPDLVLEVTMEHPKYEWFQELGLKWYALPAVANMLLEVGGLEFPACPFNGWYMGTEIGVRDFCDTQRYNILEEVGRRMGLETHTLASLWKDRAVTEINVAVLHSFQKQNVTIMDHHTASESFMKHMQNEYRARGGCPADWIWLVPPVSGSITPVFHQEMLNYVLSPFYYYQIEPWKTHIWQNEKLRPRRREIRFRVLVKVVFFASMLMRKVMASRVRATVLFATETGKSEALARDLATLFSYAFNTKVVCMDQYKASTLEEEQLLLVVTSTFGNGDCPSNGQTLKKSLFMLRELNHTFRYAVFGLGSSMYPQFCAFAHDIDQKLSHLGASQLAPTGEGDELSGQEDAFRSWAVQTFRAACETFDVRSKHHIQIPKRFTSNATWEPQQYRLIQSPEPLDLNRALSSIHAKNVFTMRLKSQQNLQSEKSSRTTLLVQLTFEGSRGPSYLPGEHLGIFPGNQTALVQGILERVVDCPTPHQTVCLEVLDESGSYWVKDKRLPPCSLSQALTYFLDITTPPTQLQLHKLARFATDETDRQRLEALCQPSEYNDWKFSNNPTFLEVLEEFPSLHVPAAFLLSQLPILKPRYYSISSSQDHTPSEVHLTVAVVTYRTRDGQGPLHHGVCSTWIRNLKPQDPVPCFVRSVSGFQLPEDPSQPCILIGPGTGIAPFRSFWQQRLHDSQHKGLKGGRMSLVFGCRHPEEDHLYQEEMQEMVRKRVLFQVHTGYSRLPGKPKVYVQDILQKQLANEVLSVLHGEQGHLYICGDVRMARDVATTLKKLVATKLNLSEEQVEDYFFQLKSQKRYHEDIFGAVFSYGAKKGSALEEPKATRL
Summary of the method: (§1)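 RAW 264.7 cells cultured 24 h at 37°C, then given serially diluted compounds for 15 min before LPS (1 μg/mL) for 20 h. Nitrite in the medium measured with Griess reagent at 540 nm against a sodium nitrite standard curve. Cytotoxicity checked by SRB under the same conditions.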

[5] = biological target: T2, Nitric oxide synthase, inducible (Mus musculus); assay: Inhibition of iNOS-mediated nitric oxide production in LPS-stimulated mouse RAW 264.7 cells assessed as cell survival at 50 uM pretreated 15 mins before LPS challenge measured after 20 hrs relative to control; type: cell-based
Summary of the method: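 RAW 264.7 cells were incubated at 37°C, 5% CO2 for 24 h. They were then exposed to compound for 15 min before LPS (1 μg/mL) was added for 20 h. Cytotoxicity was measured by SRB staining under the same conditions. Survival is expressed as % relative to vehicle-treated controls at 50 μM.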

HEK293 [6] = assay: Inhibition of TNF-alpha-induced NFkappaB activation in human HEK293 cells at 50 uM after 6 hrs by luciferase assay relative to control; type: cell-based
Summary of the method: (§2)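 Cells incubated 6 h with TNFα plus test compound, then luciferase activity measured. Results expressed as percent of TNFα-treated control. Screening concentration 50 μM.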

HEK293 [7] = assay: Inhibition of TNF-alpha-induced NFkappaB activation in human HEK293 cells assessed as cell survival at 50 uM after 6 hrs by luciferase assay relative to control; type: cell-based
[8] = Inhibition of TNF-alpha-induced NFkappaB activation in human HEK293 cells after 6 hrs by luciferase assay; type: cell-based; details: HEK293, 6 h; summary of the method: as §2
MCF7 [9] = assay: Antiproliferative activity against human MCF7 cells assessed as survival at 50 uM after 72 hrs by SRB assay relative to control; type: functional; details: MCF7, 72 h, read-out: Survival
Summary of the method: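 MCF7 cells (1 × 10^4 per well) were plated onto compound and kept at 37°C, 5% CO2 for 72 h. Cells were fixed in 10% TCA for 30 min and stained with 0.4% SRB in 1% acetic acid for 30 min. Bound dye was dissolved in 10 mM Tris (pH 10.0) and read at 515 nm. Survival is given as % of DMSO-treated controls, screened at 50 μM.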

[10] = biological target: T3, Nitric oxide synthase, inducible (Mus musculus, UniProt P29477); assay: Inhibition of iNOS-mediated nitric oxide production in LPS-stimulated mouse RAW 264.7 cells pretreated 15 mins before LPS challenge measured after 20 hrs relative to control; type: cell-based; summary of the method: as §1
T3 sequence (P29477 whole entry): T2 sequence (whole entry)

MCF7 [11] = assay: Antiproliferative activity against human MCF7 cells after 72 hrs by SRB assay; type: functional, cell-based; details: MCF7, 72 h
Summary of the method: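 MCF7 cells, 1 × 10^4 per well, plated directly onto compounds and incubated 72 h at 37°C, 5% CO2. Fixed with 10% TCA, stained with 0.4% SRB in 1% acetic acid. Bound dye dissolved in 10 mM Tris pH 10.0, absorbance read at 515 nm. Survival expressed relative to DMSO-treated controls.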

Chain of NAD(P)H dehydrogenase [quinone] 1 (Mus musculus) (Q64669 whole entry): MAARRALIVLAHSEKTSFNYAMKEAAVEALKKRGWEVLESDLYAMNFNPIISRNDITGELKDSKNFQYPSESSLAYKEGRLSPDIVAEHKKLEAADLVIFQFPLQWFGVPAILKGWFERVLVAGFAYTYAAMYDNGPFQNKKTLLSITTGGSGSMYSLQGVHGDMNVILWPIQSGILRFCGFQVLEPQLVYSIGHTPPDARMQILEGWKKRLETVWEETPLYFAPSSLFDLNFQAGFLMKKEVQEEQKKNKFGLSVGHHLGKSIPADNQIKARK

| Structure (SMILES) | Ratio [1] | Survival [2] [%] | CD [3] [µM] | inhibition at 50 µM (Aromatase) [%] | inhibition [4] [%] | Survival [5] [%] | inhibition (HEK293 [6]) [%] | Survival (HEK293 [7]) [%] | IC50 [8] [µM] | viability at 50 µM (MCF7 [9]) [%] | IC50 [10] [µM] | IC50 (MCF7 [11]) [µM] |
| --- | --- | --- | --- | --- | --- | --- | --- | --- | --- | --- | --- | --- |
| O=C(O)[C@@H]1Cc2c([nH]c3ccccc23)CN1Cc1ccccc1 | 2.4 | 105 | 8.1 | 28 | 6.9 | 119 | 59.5 | 49.1 | 21.4 | – | – | – |
| O=C(O)[C@@H]1Cc2c([nH]c3ccccc23)CN1CC1CC1 | 2.4 | 90.7 | 27.6 | 30.2 | -7 | 135 | 33.7 | 234 | – | 108 | – | – |
| Cc1ccc(S(=O)(=O)N[C@@H](Cc2ccccc2)C(=O)CCl)cc1 [TPCK] | – | – | – | – | – | – | – | – | 4.9 | – | – | – |
| C#CCN1Cc2[nH]c3ccccc3c2C[C@@H]1C(=O)OC | 2 | 77.2 | 50 | 31.7 | 41.1 | 114 | 43.6 | 227 | – | – | – | – |
| COC(=O)[C@H]1Cc2c([nH]c3ccccc23)CN1Cc1ccccc1 | 1.2 | 96.8 | – | 38.4 | 74.7 | 81.2 | 54.4 | 77.1 | 44.2 | – | 32.9 | – |
| C=CCOC(=O)N1Cc2[nH]c3ccccc3c2C[C@H]1C(=O)O | 2.4 | 82.9 | 26.5 | 38.4 | -6.3 | 135 | 35.6 | 109 | – | – | – | – |
| COC(=O)[C@@H]1Cc2c([nH]c3ccccc23)CN1Cc1ccccc1 | 1.6 | 100 | – | 31.5 | 68.2 | 85.9 | 60.4 | 28.8 | 30.7 | – | 32 | – |
| COC(=O)[C@H]1Cc2c([nH]c3ccccc23)CN1 | 1.1 | 115 | – | 14.3 | 7.2 | 116 | 58.4 | 60.3 | 22.1 | – | – | – |
| COC(=O)[C@@H]1Cc2c([nH]c3ccccc23)CN1C(=O)NC1CCCCC1 | 1.1 | 71.5 | – | 33 | 53.8 | 79 | 44.7 | 111 | – | 26.3 | 41.1 | 35.8 |
| CCCCCNC(=O)N1Cc2[nH]c3ccccc3c2C[C@@H]1C(=O)OC | 4.3 | 12.7 | 0.2 | 11.1 | 36.2 | 90.5 | 62.1 | 140 | 15.9 | 50.5 | – | – |
| C#CCN1Cc2[nH]c3ccccc3c2C[C@H]1C(=O)O | 2.2 | 91.9 | 18.7 | 30.5 | 7 | 126 | 50.2 | 228 | – | 112 | – | – |
| CC[C@@]1(O)C(=O)OCc2c1cc1n(c2=O)Cc2cc3ccccc3nc2-1 [CAMPTOTHECIN] | – | – | – | – | – | – | – | – | – | – | – | 0.056 |
| COC(=O)[C@@H]1Cc2c([nH]c3ccccc23)CN1 | 1.1 | 125 | – | 18.3 | 12.5 | 104 | 58.3 | 38.6 | 38.9 | – | – | – |
| COC(=O)[C@@H]1Cc2c([nH]c3ccccc23)CN1S(=O)(=O)c1ccc(Br)cc1 | 0.2 | 36.4 | – | 36.7 | 70.6 | 89.2 | 32.8 | 186 | – | -2.1 | 23.1 | – |
| COC(=O)[C@H]1Cc2c([nH]c3ccccc23)CN1C(=O)NC(C)C | 2.7 | 77 | 8.6 | 32.6 | 16.2 | 89.4 | 73.7 | 143 | 21.2 | 66.1 | – | – |
| O=C(O)[C@@H]1Cc2c([nH]c3ccccc23)CN1S(=O)(=O)c1ccc(Br)cc1 | 1.3 | 97.8 | – | 23.2 | 50 | 80.6 | 55.4 | 247 | – | 77 | 49.7 | – |
| C=CCOC(=O)N1Cc2[nH]c3ccccc3c2C[C@@H]1C(=O)OC | 2.8 | 77.3 | 15.9 | 35.1 | 57.1 | 91.6 | 50.7 | 97.6 | – | 69.5 | 27.7 | – |
